The source of these data is ChEMBL document CHEMBL2169855, “Carbamoyl pyridone HIV-1 integrase inhibitors. 1. Molecular design and establishment of an advanced two-metal binding pharmacophore” (J Med Chem, 2012).

Data set [1] deals with Human immunodeficiency virus type 1 integrase (Human immunodeficiency virus 1, UniProt Q7ZJM1). Briefly: Inhibition of HIV1 integrase strand transfer activity using pre-incubation and wash with Mg2+ cofactor by ELISA based microtiter plate integration assay. The procedure, abridged:
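Preformed IN–substrate DNA complex on microtiter plate, unbound IN washed out; compound preincubated with complex 30 min at 30 °C in 30 mM MOPS pH 7.2, 10 mM DTT, 5% glycerol, 100 μg/mL BSA; Mg2+ 15 mM throughout; strand transfer started with digoxigenin-labeled target DNA, products quantified by anti-Dig ELISA; mean ± sd of three independent experiments.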
For orientation: In an ELISA, binding on a coated surface is turned into a signal by an enzyme label.

A short description of data set [2]: Cytotoxicity against human MT4 cells incubated for 4 days by MTT assay. Type of data set: cell-based. The essentials:
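Uninfected MT-4 cells, 2.5 × 10^4/well, cultured with graded compound concentrations for 4 days; growth inhibition measured by MTT absorbance at 560 and 690 nm.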

The test system of data set [3] is Human immunodeficiency virus 1. The data set is described as follows: Inhibition of wild type HIV1 3B infected in human MT4 cells using cells pre-incubated with compound for 1 hr measured 4 days post viral infection by MTT assay. Type of data set: functional, organism-based. The conditions noted are these: Human immunodeficiency virus 1, 3B. The essentials:
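MT-4 cells (2.5 × 10^4/well, RPMI 1640 + 10% FBS) exposed to compound dilutions 1 h, then infected with HIV-1 IIIB (MOI 0.001 or TCID50 4 to 10); after 4 days viability read by MTT absorbance at 560/690 nm; mean ± sd of three independent experiments.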

Data set [4] relates to Human immunodeficiency virus 1. The data set is described as follows: Inhibition of wild type HIV1 3B infected in human MT4 cells using cells pre-incubated with compound for 1 hr measured 4 days post viral infection in presence of 20 mg/ml HSA by MTT assay. Type of data set: functional, organism-based. The conditions noted are these: Human immunodeficiency virus 1, 3B.
Data set [5] in a line: Oral bioavailability in fed cynomolgus monkey at 5 mg/kg measured up to 24 hrs. It is filed as ADME, organism-based, Macaca fascicularis. The conditions noted are these: in vivo.
In data set [6] the test system is Human immunodeficiency virus 1. The data set is described as follows: Resistance index, ratio of IC50 for HIV1 3B containing integrase Q148K mutant to IC50 for wild type HIV1 3B.
Data set [7] in a line: Plasma concentration in fed rat at 5 mg/kg, po measured at 24 hrs. It is filed as ADME, organism-based. More on the design: dose 5 mg/kg, route oral.
Data set [8] in a line: Ratio of Plasma concentration in fed beagle dog at 5 mg/kg, po measured at 24 hrs to IC50 for wild type HIV1 3B infected in human MT4 cells in presence of 20 mg/ml HSA.
Data set [9] is described as follows: Oral bioavailability in fed beagle dog at 5 mg/kg measured up to 24 hrs. Type of data set: ADME, organism-based, Canis lupus familiaris. The conditions noted are these: in vivo.
Data set [10] is described as follows: Total clearance in fed cynomolgus monkey at 1 mg/kg, iv measured up to 24 hrs. Type of data set: ADME, organism-based, Macaca fascicularis. More on the design: dose 1 mg/kg, route intravenous. The conditions noted are these: in vivo. The essentials:
(§1)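 Intravenous 1 mg/kg, fed conditions; vehicle DMA/PEG/saline (1:4:5) for rats, 50 mM N-methylglucamine in 3% mannitol for dogs and monkeys; rat blood via jugular cannula; plasma collected up to 24 h, centrifuged 16000g 3 min, held at −20 °C; noncompartmental analysis.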

The nature of data set [11]: Volume of distribution at steady state in fed beagle dog at 1 mg/kg, iv measured up to 24 hrs. Type of data set: ADME, organism-based, Canis lupus familiaris. More on the design: dose 1 mg/kg, route intravenous. The conditions noted are these: in vivo, read-out: Vdss. The procedure, abridged:
as §1

In data set [12] the test system is Human immunodeficiency virus 1. Briefly: Potency shift, ratio of IC50 for wild type HIV1 3B infected in human MT4 cells in presence of 20 mg/ml HSA to IC50 for wild type HIV1 3B infected in human MT4 cells in absence of HSA. It is filed as functional. The essentials: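 MT-4 cells (2.5 × 10^4/well) preincubated 1 h with graded compound, then infected with HIV-1 IIIB (MOI 0.001 or TCID50 4 to 10), with or without human serum albumin 20 mg/mL; after 4 days viability read by MTT absorbance at 560/690 nm. Fold-shift = IC50 with HSA over IC50 without.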

The nature of data set [13]: Terminal half life in fed rat at 1 mg/kg, iv measured up to 24 hrs. Type of data set: ADME, organism-based. Further details: dose 1 mg/kg, route intravenous; call rule not given here. The conditions noted are these: in vivo, read-out: beta t1/2 (converted). The procedure, abridged:
as §1

Data set [14] is described as follows: Inhibition of CYP450. Type of data set: ADME.
Data set [15] can be described thus: Volume of distribution at steady state in fed cynomolgus monkey at 1 mg/kg, iv measured up to 24 hrs. The conditions noted are these: in vivo, read-out: Vdss. Type of data set: ADME, organism-based, Macaca fascicularis. More on the design: dose 1 mg/kg, route intravenous. The essentials: as §1
The nature of data set [16]: Terminal half life in fed cynomolgus monkey at 1 mg/kg, iv measured up to 24 hrs. Type of data set: ADME, organism-based, Macaca fascicularis. Further details: dose 1 mg/kg, route intravenous. The conditions noted are these: in vivo, read-out: beta t1/2 (converted). The procedure, abridged:
as §1

A short description of data set [17]: Ratio of Plasma concentration in fed rat at 5 mg/kg, po measured at 24 hrs to IC50 for wild type HIV1 3B infected in human MT4 cells in presence of 20 mg/ml HSA.
Data set [18] has as its system Human immunodeficiency virus 1. Briefly: Resistance index, ratio of IC50 for HIV1 3B containing integrase N155H mutant to IC50 for wild type HIV1 3B. It is filed as functional. The procedure, abridged:
(§2)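 Integrase mutations introduced into pNL432 molecular clone; plasmids transfected into 293T cells, supernatants harvested after 2 days and stored at −80 °C. Mutant and wild-type viruses tested in HeLa-CD4 cells carrying HIV-1 LTR-driven β-galactosidase reporter. Fold change is mutant IC50 over wild-type IC50.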

The nature of data set [19]: AUC (0 to infinity) in fed rat at 5 mg/kg, po measured up to 24 hrs. The conditions noted are these: plasma. Further details: time infinity, dose 5 mg/kg, route oral. It is filed as ADME, organism-based.
The nature of data set [20]: Terminal half life in fed beagle dog at 1 mg/kg, iv measured up to 24 hrs. Type of data set: ADME, organism-based, Canis lupus familiaris. Further details: dose 1 mg/kg, route intravenous. The conditions noted are these: in vivo, read-out: beta t1/2 (converted). The procedure, abridged: as §1
Data set [21] is described as follows: Oral bioavailability in fed rat at 5 mg/kg measured up to 24 hrs. It is filed as ADME, organism-based. The conditions noted are these: in vivo.
Data set [22] can be described thus: Ratio of Plasma concentration in fed cynomolgus monkey at 5 mg/kg, po measured at 24 hrs to IC50 for wild type HIV1 3B infected in human MT4 cells in presence of 20 mg/ml HSA.
Data set [23] can be described thus: Half life in fed rat at 5 mg/kg, po measured up to 24 hrs. Type of data set: ADME, organism-based. Further details: dose 5 mg/kg, route oral. The conditions noted are these: in vivo.
Data set [24] can be described thus: Total clearance in fed beagle dog at 1 mg/kg, iv measured up to 24 hrs. Further details: dose 1 mg/kg, route intravenous. Type of data set: ADME, organism-based, Canis lupus familiaris. The conditions noted are these: in vivo. The essentials:
as §1

The nature of data set [25]: Volume of distribution at steady state in fed rat at 1 mg/kg, iv measured up to 24 hrs. More on the design: dose 1 mg/kg, route intravenous. It is filed as ADME, organism-based. The conditions noted are these: in vivo, read-out: Vdss. The essentials:
as §1

The subject of data set [26] is Human immunodeficiency virus 1. The data set is described as follows: Resistance index, ratio of IC50 for HIV1 3B containing integrase Y143R mutant to IC50 for wild type HIV1 3B. Type of data set: functional. The procedure, abridged:
as §2

A short description of data set [27]: Total clearance in fed rat at 1 mg/kg, iv measured up to 24 hrs. It is filed as ADME, organism-based. Further details: dose 1 mg/kg, route intravenous. The conditions noted are these: in vivo. The procedure, abridged:
as §1

The term IC50 denotes the point on the concentration scale where inhibition reaches its midpoint. As a reminder, the CC50 is the concentration at which the toxic effect on the cells reaches its halfway point. What is called bioavailability is the share of a dose that reaches the circulation, judged against a reference dose that is usually intravenous. In general, clearance refers to a measure of how efficiently the substance is removed, as volume per time. What is called AUC(0-inf) is total exposure, with the tail of the curve extrapolated.

Human immunodeficiency virus type 1 integrase, sequence (Q7ZJM1 whole entry): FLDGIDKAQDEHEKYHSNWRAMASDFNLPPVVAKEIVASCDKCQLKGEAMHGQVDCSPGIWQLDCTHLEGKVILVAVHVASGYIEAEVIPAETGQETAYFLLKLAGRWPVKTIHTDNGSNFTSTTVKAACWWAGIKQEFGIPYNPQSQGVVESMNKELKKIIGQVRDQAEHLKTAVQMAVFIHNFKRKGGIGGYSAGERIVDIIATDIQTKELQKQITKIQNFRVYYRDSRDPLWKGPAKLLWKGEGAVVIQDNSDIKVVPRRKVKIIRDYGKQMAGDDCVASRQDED

As for `COCCNC(=O)c1[nH]cc(C(=O)NCc2ccc(F)cc2)c(=O)c1O`, the IC50 was 130 nM in data set [1] and 110 nM in [3]. In [2], this compound had a CC50 at 96 h of 16000 nM.

Take `O=C(O)c1[nH]cc(C(=O)NCc2ccc(F)cc2)c(=O)c1O`: the figures for the IC50 in data set [1] and in data set [3] were 10 nM and 1400 nM, respectively. The compound also showed a 50% cytotoxic concentration (CC50) at 96 h in [2] of more than 200000 nM.

For the compound `O=C(NCCO)c1[nH]cc(C(=O)NCc2ccc(F)cc2)c(=O)c1O`, the IC50 in data set [1] came to 300 nM; in [3] it was 5500 nM. This compound returned a CC50 at 96 h in data set [2] of more than 200000 nM.

Consider `NC(=O)c1[nH]cc(C(=O)NCc2ccc(F)cc2)c(=O)c1O`, for which the figures for the IC50 in data set [1] and in data set [3] were 380 nM and 5500 nM, respectively. In [2], this compound had a CC50 at 96 h of 40000 nM.

For `CN(C)C(=O)c1[nH]cc(C(=O)NCc2ccc(F)cc2)c(=O)c1O`, the IC50 in data set [1] worked out at 540 nM; in data set [3], 1600 nM. The compound also showed a CC50 at 96 h in [2] of 5100 nM.

On to `Cc1nnc(C(=O)NC(C)(C)c2nc(C(=O)NCc3ccc(F)cc3)c(O)c(=O)n2C)o1` [RALTEGRAVIR], for which the IC50 was determined as 29 nM in data set [4] and 6.2 nM in data set [3].

`CNC(=O)c1[nH]cc(C(=O)NCc2ccc(F)cc2)c(=O)c1O`: the IC50 in [1] was determined as 1300 nM; in [3], 120 nM. The CC50 at 96 h in data set [2] is 8500 nM.

For the compound `COC(=O)c1[nH]cc(C(=O)NCc2ccc(F)cc2)c(=O)c1O`, the bioavailability was 22% in data set [5], 46% in [9] and 53% in data set [21]. Further, the “Ratio IC50” value in [6] was found to be 200; in data set [12] it was 12; in [18], 21; in data set [26], 1.5. Moreover, the concentration at 24 h in [7] worked out at 130 ng/mL. Moreover, the Ratio in data set [8] was found to be 6; in data set [17], 3.4; in data set [22], 1.6. Also, the IC50 is 120 nM in [4], 18 nM in [1] and 10 nM in data set [3]. In addition, the clearance in data set [10] was found to be 2.4 mL/min/kg; in [24], 0.84 mL/min/kg; in data set [27], 1.2 mL/min/kg. Moreover, the Vd amounted to 0.14 L/kg in data set [11], 0.3 L/kg in data set [15] and 0.2 L/kg in data set [25]. The half-life in data set [13] was 4.7 h; in [16], 5.3 h; in data set [20] it was 3.8 h; in [23] it was 4.2 h. Besides, in [14], the “inhibition (INH)” value was “Not Active”. In data set [2], this compound returned a CC50 at 96 h of 19000 nM. The AUC(0-inf) in [19] turned out to be 41200 ng·h/mL.

Turning to `COc1cc2c(cc1Cc1cccc(Cl)c1F)c(=O)c(C(=O)O)cn2[C@H](CO)C(C)C` [ELVITEGRAVIR], the IC50 in data set [4] was 29 nM; in data set [3], 1.3 nM.
